Experimental data taken from ChEMBL document CHEMBL5357066, “Development of Novel Membrane Disrupting Lipoguanidine Compounds Sensitizing Gram-Negative Bacteria to Antibiotics” (ACS Med Chem Lett, 2024).
Converted amounts (≈) assume the structure as drawn.

What was measured:
Pseudomonas aeruginosa [1] = test: Antibacterial activity against Pseudomonas aeruginosa NCTC 13437 assessed as bacterial growth inhibition incubated for overnight by microbroth dilution method; assay type: functional
Procedure, shortened: (§1)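 Broth microdilution in Tryptic Soy Broth. DMSO stocks were diluted in TSB as 2-fold series. Overnight TSB cultures were back-diluted to OD 0.01 and mixed 1:1 with compound. Incubation was overnight at 37 °C. MIC was the lowest concentration without visible growth (<0.1 OD600). DMSO vehicle was checked at equivalent concentrations.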

Klebsiella pneumoniae [2] = test: Synergistic antibacterial activity against Klebsiella pneumoniae NCTC 13368 assessed as fold change in rifampicin MIC at <=0.25 times MIC incubated for overnight by microbroth dilution checkerboard assay relative to rifampicin alone; assay type: functional
Procedure, shortened: (§2)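 Checkerboard run under the MIC conditions (TSB, overnight, 37 °C). Antibiotic and lipoguanidine 2-fold series were combined on one plate before bacteria were added. Growth/no-growth was scored as for the MIC (<0.1 OD600). Single-agent MICs were measured on the same plates. Three independent repeats were done.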

Staphylococcus aureus [3] = test: Antibacterial activity against methicillin resistant Staphylococcus aureus USA 300 assessed as bacterial growth inhibition incubated for overnight by microbroth dilution method; assay type: functional
Procedure, shortened: (§3)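 Microbroth dilution in Tryptic Soy Broth. DMSO stocks were diluted in TSB as 2-fold series. Overnight TSB cultures were back-diluted to OD 0.01 and mixed 1:1 with compound. Incubation was overnight at 37 °C. MIC is the lowest concentration with no visible growth (<0.1 OD600). DMSO at equivalent concentrations was checked.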

Pseudomonas aeruginosa [4] = test: Antibacterial activity against Pseudomonas aeruginosa PAO1 assessed as bacterial growth inhibition incubated for overnight by microbroth dilution method; assay type: functional; procedure, shortened: as §1
Acinetobacter baumannii [5] = test: Synergistic antibacterial activity against Acinetobacter baumannii ATCC 17978 assessed as fold change in rifampicin MIC at <=0.25 times MIC incubated for overnight by microbroth dilution checkerboard assay relative to rifampicin alone; assay type: functional
Procedure, shortened: (§4)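 Checkerboard microdilution under MIC conditions (TSB, overnight, 37 °C). Two-fold series of each agent were combined on one plate before bacteria were added, and single-agent MICs were measured on the same plate. FIC = sum of combination MIC/alone MIC for each agent, taken from the most synergistic well. Three independent repeats, mean ± SD. ≤0.5 was taken as strong synergy and 0.5–<1 as weak.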

Pseudomonas aeruginosa [6] = test: Synergistic antibacterial activity against Pseudomonas aeruginosa PAO1 assessed as fold change in rifampicin MIC at <=0.25 times MIC incubated for overnight by microbroth dilution checkerboard assay relative to rifampicin alone; assay type: functional
Procedure, shortened: (§5)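 Checkerboard microdilution in Tryptic Soy Broth, run like the MIC assay. Overnight TSB cultures were back-diluted to OD 0.01 and added 1:1 to the combined two-fold series of both agents, then incubated overnight at 37 °C. Growth/no-growth was called at <0.1 OD600. MICs alone were read on the same plates. FIC index came from the most synergistic well; three independent repeats, mean ± SD.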

Acinetobacter baumannii [7] = test: Synergistic antibacterial activity against Acinetobacter baumannii ATCC 17978 assessed as rifampicin MIC at <=0.25 times MIC incubated for overnight by microbroth dilution checkerboard assay; assay type: functional; procedure, shortened: as §4
Klebsiella pneumoniae [8] = test: Synergistic antibacterial activity against […] Klebsiella pneumoniae M6 assessed as rifampicin MIC at <=0.25 times MIC incubated for overnight by microbroth dilution checkerboard assay; assay type: functional; procedure, shortened: as §2
Acinetobacter baumannii [9] = test: Antibacterial activity against Acinetobacter baumannii ATCC 17978 assessed as bacterial growth inhibition incubated for overnight by microbroth dilution method; assay type: functional; procedure, shortened: as §1
Pseudomonas aeruginosa [10] = test: Synergistic antibacterial activity against Pseudomonas aeruginosa NCTC 13437 assessed as fold change in rifampicin MIC at <=0.25 times MIC incubated for overnight by microbroth dilution checkerboard assay relative to rifampicin alone; assay type: functional; procedure, shortened: as §5
Klebsiella pneumoniae [11] = test: Antibacterial activity against ESBL Klebsiella pneumoniae NCTC 13368 assessed as bacterial growth inhibition incubated for overnight by microbroth dilution method
Escherichia coli [12] = test: Antibacterial activity against Escherichia coli NCTC 12923 assessed as bacterial growth inhibition incubated for overnight by microbroth dilution method; assay type: functional; procedure, shortened: as §1
Staphylococcus aureus [13] = test: Antibacterial activity against methicillin sensitive Staphylococcus aureus 1199B assessed as bacterial growth inhibition incubated for overnight by microbroth dilution method; assay type: functional; procedure, shortened: as §3
Escherichia coli [14] = test: Synergistic antibacterial activity against Escherichia coli NCTC 12923 assessed as fold change in rifampicin MIC at <=0.25 times MIC incubated for overnight by microbroth dilution checkerboard assay relative to rifampicin alone; assay type: functional; procedure, shortened: as §4
Klebsiella pneumoniae [15] = test: Synergistic antibacterial activity against Klebsiella pneumoniae NCTC 13368 assessed as rifampicin MIC at <=0.25 times MIC incubated for overnight by microbroth dilution checkerboard assay; assay type: functional; procedure, shortened: as §4
Acinetobacter baumannii [16] = test: Synergistic antibacterial activity against Acinetobacter baumannii AYE assessed as fold change in rifampicin MIC at <=0.25 times MIC incubated for overnight by microbroth dilution checkerboard assay relative to rifampicin alone; assay type: functional; procedure, shortened: as §4
Acinetobacter baumannii [17] = test: Synergistic antibacterial activity against Acinetobacter baumannii AYE assessed as rifampicin MIC at <=0.25 times MIC incubated for overnight by microbroth dilution checkerboard assay; assay type: functional; procedure, shortened: as §4
Staphylococcus aureus [18] = test: Antibacterial activity against methicillin sensitive Staphylococcus aureus ATCC 9144 assessed as bacterial growth inhibition incubated for overnight by microbroth dilution method; assay type: functional; procedure, shortened: as §3
Acinetobacter baumannii [19] = test: Antibacterial activity against Acinetobacter baumannii AYE assessed as bacterial growth inhibition incubated for overnight by microbroth dilution method; assay type: functional; procedure, shortened: as §1
Enterococcus faecalis [20] = test: Antibacterial activity against vancomycin sensitive Enterococcus faecalis NCTC 775 assessed as bacterial growth inhibition incubated for overnight by microbroth dilution method
Escherichia coli [21] = test: Synergistic antibacterial activity against Escherichia coli NCTC 12923 assessed as rifampicin MIC at <=0.25 times MIC incubated for overnight by microbroth dilution checkerboard assay; assay type: functional; procedure, shortened: as §4
Enterococcus faecium = test: Antibacterial activity against vancomycin resistant Enterococcus faecium NCTC 12204 assessed as bacterial growth inhibition incubated for overnight by microbroth dilution method; assay type: functional; procedure, shortened: as §3
Pseudomonas aeruginosa [22] = test: Synergistic antibacterial activity against Pseudomonas aeruginosa PAO1 assessed as rifampicin MIC at <=0.25 times MIC incubated for overnight by microbroth dilution checkerboard assay; assay type: functional; procedure, shortened: as §5
Klebsiella pneumoniae [23] = test: Antibacterial activity against Klebsiella pneumoniae M6 assessed as bacterial growth inhibition incubated for overnight by microbroth dilution method
Pseudomonas aeruginosa [24] = test: Synergistic antibacterial activity against Pseudomonas aeruginosa NCTC 13437 assessed as bacterial growth inhibition incubated for overnight in presence of PBMN by microbroth dilution method relative to control; assay type: functional
Procedure, shortened: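 Adapted broth microdilution in TSB. The test compound was in a 2-fold dilution series, with PMBN added at a fixed 30 µg/mL. Bacteria at OD 0.02 were added, and plates were incubated overnight at 37 °C. Growth/no growth was read as for the MIC (<0.1 OD600).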

Enterococcus faecalis [25] = test: Antibacterial activity against vancomycin resistant Enterococcus faecalis NCTC 12201 assessed as bacterial growth inhibition incubated for overnight by microbroth dilution method; assay type: functional; procedure, shortened: as §3
Pseudomonas aeruginosa [26] = test: Synergistic antibacterial activity against Pseudomonas aeruginosa NCTC 13437 assessed as rifampicin MIC at <=0.25 times MIC incubated for overnight by microbroth dilution checkerboard assay; assay type: functional; procedure, shortened: as §5
Staphylococcus aureus [27] = test: Antibacterial activity against methicillin resistant Staphylococcus aureus NCTC 13616 assessed as bacterial growth inhibition incubated for overnight by microbroth dilution method; assay type: functional; procedure, shortened: as §3

SMILES	MIC (Pseudomonas aeruginosa [1]) [µg/mL]	fold change (FC) (Klebsiella pneumoniae [2])	MIC (Staphylococcus aureus [3]) [µg/mL]	MIC (Pseudomonas aeruginosa [4]) [µg/mL]	fold change (FC) (Acinetobacter baumannii [5])	fold change (FC) (Pseudomonas aeruginosa [6])	MIC (Acinetobacter baumannii [7]) [µg/mL]	MIC (Klebsiella pneumoniae [8]) [µg/mL]	MIC (Acinetobacter baumannii [9]) [µg/mL]	fold change (FC) (Pseudomonas aeruginosa [10])	MIC (Klebsiella pneumoniae [11]) [µg/mL]	MIC (Escherichia coli [12]) [µg/mL]	MIC (Staphylococcus aureus [13]) [µg/mL]	fold change (FC) (Escherichia coli [14])	MIC (Klebsiella pneumoniae [15]) [µg/mL]	fold change (FC) (Acinetobacter baumannii [16])	MIC (Acinetobacter baumannii [17]) [µg/mL]	MIC (Staphylococcus aureus [18]) [µg/mL]	MIC (Acinetobacter baumannii [19]) [µg/mL]	MIC (Enterococcus faecalis [20]) [µg/mL]	other results
CCCCCCCCCCNC(=N)NCCCCN	> 128	>=4	32 (≈ 118 µM)	> 128	>=4	>=4	≤ 0.125	≤ 0.125	> 128	>=4	> 128	128 (≈ 473 µM)	32 (≈ 118 µM)	>=4	0.25	>=4	≤ 0.125	16 (≈ 59.2 µM)	> 128	128 (≈ 473 µM)	MIC (Escherichia coli [21]): ≤ 0.125 µg/mL; MIC (Enterococcus faecium): > 128 µg/mL; MIC (Pseudomonas aeruginosa [22]): ≤ 0.125 µg/mL; MIC (Klebsiella pneumoniae [23]): > 128 µg/mL; inhibition (INH) (Pseudomonas aeruginosa [24]): <20%; MIC (Enterococcus faecalis [25]): > 128 µg/mL; MIC (Pseudomonas aeruginosa [26]): ≤ 0.125 µg/mL; MIC (Staphylococcus aureus [27]): 32 µg/mL (≈ 118 µM)
CCCCCCCC/C=C\CCCCCCCCNC(=N)NCCCCNC(=N)N	> 128	>=4	2 (≈ 4.73 µM)	128 (≈ 303 µM)	>=4	0	≤ 0.125	2	8 (≈ 18.9 µM)	0	128 (≈ 303 µM)	8 (≈ 18.9 µM)	2 (≈ 4.73 µM)	0	≤ 0.125	>=4	≤ 0.125	4 (≈ 9.46 µM)	32 (≈ 75.7 µM)	2 (≈ 4.73 µM)	MIC (Escherichia coli [21]): 8 µg/mL; MIC (Enterococcus faecium): 2 µg/mL (≈ 4.73 µM); MIC (Pseudomonas aeruginosa [22]): 16 µg/mL; MIC (Klebsiella pneumoniae [23]): 16 µg/mL (≈ 37.9 µM); inhibition (INH) (Pseudomonas aeruginosa [24]): <20%; MIC (Enterococcus faecalis [25]): 2 µg/mL (≈ 4.73 µM); MIC (Pseudomonas aeruginosa [26]): 16 µg/mL; MIC (Staphylococcus aureus [27]): 2 µg/mL (≈ 4.73 µM)
CCCCC/C=C\C/C=C\CCCCCCCCNC(=N)NCCCCN	> 64	0	8 (≈ 21.1 µM)	16 (≈ 42.3 µM)	>=4	0	0.5	4	8 (≈ 21.1 µM)	0	16 (≈ 42.3 µM)	4 (≈ 10.6 µM)	16 (≈ 42.3 µM)	0	16	>=4	0.25	8 (≈ 21.1 µM)	8 (≈ 21.1 µM)	32 (≈ 84.5 µM)	MIC (Escherichia coli [21]): 8 µg/mL; MIC (Enterococcus faecium): 16 µg/mL (≈ 42.3 µM); MIC (Pseudomonas aeruginosa [22]): 16 µg/mL; MIC (Klebsiella pneumoniae [23]): 8 µg/mL (≈ 21.1 µM); MIC (Enterococcus faecalis [25]): 16 µg/mL (≈ 42.3 µM); MIC (Pseudomonas aeruginosa [26]): 16 µg/mL; MIC (Staphylococcus aureus [27]): 16 µg/mL (≈ 42.3 µM)
